Assay results pooled from the literature.
Compare with care: the assays were run in different laboratories.
Target: Phosphorylase b kinase gamma catalytic chain, skeletal muscle/heart isoform (PHKG1, Homo sapiens, UniProt Q16816)

| SMILES | test | conditions | quantity | value |
| --- | --- | --- | --- | --- |
| Cn1cncc1[C@@](O)(COc1ccc(C#N)cc1-c1ccc(OC(F)(F)F)cc1)c1ccc(C#N)cc1 | cell-free assay, competition with immobilised ligand | 1 µM | remaining binding | 95% |
| O=c1[nH]c2ccccc2n1C1CCN(Cc2ccc(-c3[nH]c4cc5ncnc5cc4nc3-c3ccccc3)cc2)CC1 | cell-free assay | 0.5 µM | remaining signal | 106% |
| Cc1nn(C)cc1-c1nc2c(N3CCN(Cc4ccc(Cl)cc4)CC3)c(Cl)cnc2[nH]1 | binding, competition with immobilised ligand | 1 µM | remaining binding | 100% |
| Cn1cc(-c2cccc(N3CCc4c(sc5c4CC(C)(C)C5)C3=O)c2CO)cc(Nc2ccncn2)c1=O | enzyme activity, inhibitor | 1 µM | inhibition | 6% |
| COc1ncccc1-c1cnn2ccc(N3CCN(C(=O)OC(C)C)CC3)nc12 | binding, competition with immobilised ligand | 1 µM | remaining binding | 100% |
| Nc1ncc(-c2nc(N3CCOCC3)nc(N3CCOCC3)n2)c(C(F)F)n1 | binding, competition with immobilised ligand | 10 µM | remaining binding | 94% |
| N#CC1(c2ccccn2)CCN(Cc2cc(C(=O)O)c(=O)n3ccccc23)CC1 | cell-free assay, competition with immobilised ligand | 1 µM | remaining binding | 100% |
| CC(C)(C)c1cc(C=C(C#N)C#N)cc(Br)c1O | enzyme activity, inhibitor | 0.5 µM | remaining activity | 96.7% |
| Cn1cc(-c2cc(F)cc(N3CCn4c(cc5c4CCCC5)C3=O)c2CO)cc(Nc2ccc(N3CCN(C4COC4)CC3)cn2)c1=O | enzyme activity, inhibitor | 0.1 µM | inhibition | 6% |
| COc1cc(Nc2ncc(F)c(Nc3ccc4c(n3)NC(=O)C(C)(C)O4)n2)cc(OC)c1OC | binding | 10 µM | inhibition | 29% |
